NadD block: NadD (S. aureus) enzyme inhibition; purified NadD enzyme, colorimetric absorbance read-out; inhibition, % at 20 µM; 360,000 compounds, 0.78% hits; AID 602399; in the data active = inhibition above about 26%
Rpn11 inh: Rpn11 (human) deubiquitinase inhibition. 360,000 compounds, 0.59% hits. human 26S proteasome, Ub4-pepOG fluorescence polarization; 20S core pre-blocked with epoxomicin. AID 588493. inhibition, % at 20 µM;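 active = inhibition at 20 µM, scaled to each plate's controls, above about 33%, limit read from the data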
CSN deneddyl inh: inhibitors of human CSN-mediated cullin deneddylation | Q92905 | Purified CSN, SCF-Nedd8-OG deneddylation, fluorescence polarization | inhibition, % at 12.5 µM | 360,000 compounds, 0.38% hits | AID 651999;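 active = pattern-corrected inhibition above about 35%, with an unprinted fluorescence ratio check between 0.5 and 1.5, limit read from the data, passing the limit was not always enough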
Target sequence (Q92905 whole entry, looked up, one chain of several): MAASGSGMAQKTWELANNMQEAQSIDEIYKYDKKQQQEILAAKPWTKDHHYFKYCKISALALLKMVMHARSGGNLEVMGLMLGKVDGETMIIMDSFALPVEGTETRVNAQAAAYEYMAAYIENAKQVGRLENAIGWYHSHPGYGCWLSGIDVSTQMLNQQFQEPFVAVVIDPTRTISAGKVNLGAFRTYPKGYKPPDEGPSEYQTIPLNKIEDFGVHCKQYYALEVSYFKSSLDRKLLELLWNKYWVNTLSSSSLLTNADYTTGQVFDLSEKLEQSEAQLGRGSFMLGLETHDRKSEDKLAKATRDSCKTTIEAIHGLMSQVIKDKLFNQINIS
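Assay system: purified human Csn5 enzyme expressed in HEK293T cells; measure: % inhibition; also added: SCFSkp2-Nedd8OG substrate at 10 nM final; technique: fluorescence polarization; times: reaction 90 min, room temperature; medium: Tris buffer pH 7.5, NaCl, DTT, Tween-20, trehalose, ovalbumin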
PP1 counter: counter-screen for PP5 inhibitors: inhibitors of human PP1-alpha. purified PP1alpha, OMFP fluorescence. 320,000 compounds, 0.9% hits. inhibition, % at 6.7 µM;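 active = inhibition above the mean inhibition of all tested compounds plus 3 SD, computed separately for each screening campaign, cut at about 15% in these data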
Target sequence (P62136 whole entry, looked up): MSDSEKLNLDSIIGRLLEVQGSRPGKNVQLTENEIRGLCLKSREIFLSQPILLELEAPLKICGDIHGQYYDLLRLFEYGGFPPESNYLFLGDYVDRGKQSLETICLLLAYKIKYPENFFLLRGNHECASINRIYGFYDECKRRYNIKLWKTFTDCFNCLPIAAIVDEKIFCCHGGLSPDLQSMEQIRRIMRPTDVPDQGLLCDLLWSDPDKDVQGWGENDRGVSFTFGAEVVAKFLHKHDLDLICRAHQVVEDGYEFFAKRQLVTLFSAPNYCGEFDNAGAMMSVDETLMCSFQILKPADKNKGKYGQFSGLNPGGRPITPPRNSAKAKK
HNF4A DNA FP: change in binding of human HNF4 alpha to DNA; HNF4a-FITC DNA binding, fluorescence polarization, 1 h; AID 1224865; P41235; 360,000 compounds, 0.3% hits; activity change, % at 10 µM; in the data active = activity change above about 30%, passing the limit was not always enough
TPT1 inhibitor: C. albicans TPT1 enzyme inhibition; recombinant caTPT1, FP RNA substrate dephosphorylation; inhibition, % at 5 µM; 300,000 compounds, 0.81% hits;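 active = inhibition above the mean of all tested compounds plus 3 SD, set per screening campaign, cut at about 24% in these data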
PP1 confirm: human PP1 phosphatase inhibition, confirmation | inhibition, % at 6.7 µM | shares compounds with PP1 counter | purified PP1alpha, OMFP substrate fluorescence | 1,900 compounds, 52% hits;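 active = mean PP1 inhibition above a set limit taken from the earlier primary screen, cut at about 15% in these data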
PP5 counter: inhibits human PP5 phosphatase in PP1 counter-screen; AID 2360; purified PP5c, OMFP fluorescence; 1,900 compounds, 4% hits; inhibition, % at 6.7 µM; shares compounds with PP1 counter;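 active = mean PP5 inhibition over triplicate wells above about 9.5% taken from the earlier PP1 screen, limit read from the data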
Each line names hits and unclear results; the compound was inactive in the other large screens (follow-up assays come after a bar, where shown). Compounds with a hit are over-represented: about 2.7% of the library has one in this group of screens.

CC(=O)c1ccc(N2CCN(CN3C(=O)CC4(CCCC4)C3=O)CC2)c(F)c1	none
O=C(Nc1ccccc1)Nc1ccc(F)cc1F	none
C/C=C/C=C\C(=O)Nc1cccc(C2=NOC3(C2)C[C@H](C(N)=O)N(C(=O)CC#N)C3)c1 (some centres undefined)	PP1 counter 18.8 | PP1 confirm inactive | PP5 counter inactive
CCOC(=O)c1c(S(=O)(=O)NCC(=O)Nc2ccc(F)cc2)c(C)n(C)c1C	none
CC(=O)Nc1ccccc1Nc1nc(NCCO)nc(N2CCCC2)n1	none
CCc1nnc(NC(=O)CN2CCN(c3cccc(OC)c3)CC2)s1	PP1 counter 34 | PP1 confirm inactive | PP5 counter inactive
CCCCCCCCCC(=O)O	none (no result: PP1 counter, TPT1 inhibitor)
O=C(CCCN1C(=O)/C(=C\c2ccccc2)SC1=S)Nc1ccc(O)cc1C(=O)O	none
FC(F)(F)c1cc(CCN2CCNC[C@H]2Cc2cccc3ccccc23)cc(C(F)(F)F)c1	PP1 counter 22.5 | PP1 confirm inactive | PP5 counter inactive
CC(C)=NNC(=O)c1c(O)c2ccccc2[nH]c1=O	PP1 counter 21 | PP1 confirm inactive | PP5 counter inactive
COc1cnc(-c2ccccn2)nc1Oc1ccccc1Cl	PP1 counter 30 | PP1 confirm 38 | PP5 counter inactive
CCOC(=O)C1=C(CSc2nc3ccccc3s2)NC(=O)NC1c1cc(C)ccc1C (centres undefined)	PP1 counter 23.3 | PP1 confirm inactive | PP5 counter inactive
O=[N+]([O-])C(=C1SCCS1)C(=C(Cl)Cl)N1CCCCC1	none
N#Cc1ccc(C(=O)OCC(=O)N2CCOCC2)cc1	none
CCOC(=O)c1sc2nc(CSc3ccccc3Cl)[nH]c(=O)c2c1C	none (not shown: Rpn11 inh)
COc1cc(S(=O)(=O)Nc2ccccc2)ccc1N=Cc1c(C)[nH]n(-c2ccc(C)cc2)c1=O	none (no result: NadD block, Rpn11 inh, CSN deneddyl inh, HNF4A DNA FP)
O=C(O)c1ccc(S(=O)(=O)N(CCc2ccccc2)Cc2ccc(Cl)cc2)cc1	PP1 counter 22 | PP1 confirm inactive | PP5 counter inactive
O=C(O)c1ccc(CNC(=O)c2ccc3c(c2)C(=O)N(Cc2cccnc2)C3=O)cc1	none (no result: PP1 counter, TPT1 inhibitor)
O=[N+]([O-])c1cc(/C=N/Nc2nc3ccccc3[nH]2)c(O)cc1O	PP1 counter 18 (no result: NadD block, Rpn11 inh, CSN deneddyl inh, HNF4A DNA FP) | PP1 confirm 31 | PP5 counter inactive
CC(=O)Nc1ccc(Nc2nc3ccccc3nc2NS(=O)(=O)c2ccc(Cl)c([N+](=O)[O-])c2)cc1	none (no result: PP1 counter, TPT1 inhibitor)
CCC1CCC/C1=N\NC(=O)c1ccoc1C (centres undefined)	none (no result: PP1 counter, TPT1 inhibitor)
CCc1cc2c(=O)c(-c3nc(C)cs3)coc2cc1O	PP1 counter 20 | PP1 confirm inactive | PP5 counter inactive
COc1ccc(NC(=O)CSc2nnc(C)n2C2CC2)cc1S(=O)(=O)N1CCOCC1	none (no result: TPT1 inhibitor)
COc1c(N2CCN(C(=S)NCc3ccccc3)C(C)C2)c(F)cc2c(=O)c(C(=O)O)cn(C3CC3)c12 (centres undefined)	PP1 counter 43 | PP1 confirm 33 | PP5 counter inactive
CCOc1ccc(CN2CCNC(=O)C2CC(=O)NC2CCCCCC2)cc1 (centres undefined)	PP1 counter 17.8 | PP1 confirm inactive | PP5 counter inactive
O=C(Nc1nc(-c2ccco2)c(-c2ccco2)s1)c1cnccn1	PP1 counter 23 (no result: NadD block, Rpn11 inh, CSN deneddyl inh, HNF4A DNA FP) | PP1 confirm inactive | PP5 counter inactive
CN(C)c1cccc(C(=O)NNC(=O)C23CC4CC(CC(C4)C2)C3)c1	none (no result: PP1 counter, TPT1 inhibitor)
COc1ccc(C2=Nc3ccccc3N(C(=O)c3ccc(C(F)(F)F)cc3)C2C(=O)Nc2c(C)cccc2C)cc1 (centres undefined)	none (no result: NadD block, Rpn11 inh, PP1 counter, TPT1 inhibitor)
COc1cnc(-c2ccccn2)nc1Oc1ccc(F)cc1F	PP1 counter 21 | PP1 confirm 23 | PP5 counter inactive
COC(=O)[C@@]12C[C@@H](CC(=O)N3CCSCC3)C(=O)N(Cc3ccc4c(c3)OCO4)C1=CCC(C)(C)C2	none (no result: NadD block, Rpn11 inh, PP1 counter, TPT1 inhibitor)
O=C(CCNS(=O)(=O)c1ccc(Br)cc1)NCC(c1cccs1)N1CCOCC1 (centres undefined)	none (no result: PP1 counter, TPT1 inhibitor)
COc1cnc(-c2ccccn2)nc1Oc1ccc(Cl)c2ccccc12	PP1 counter 50 | PP1 confirm 43 | PP5 counter inactive
Cc1ccc(C(=O)N/N=C/c2cccnc2)cc1Cl	none (no result: PP1 counter, TPT1 inhibitor)
CCCCN1CCC(=O)C(C(=O)OCC)=C1C(=O)OCC	none (no result: PP1 counter, TPT1 inhibitor)
CN1/C(=C/C=C(C#N)C#N)C=Cc2ccccc21	none (not shown: Rpn11 inh)
COc1cc([N+](=O)[O-])cc(/C=N/NC(=O)C(O)(c2ccccc2)c2ccccc2)c1O	PP1 counter 20.1 | PP1 confirm inactive | PP5 counter inactive
C[C@H](CO)N1C[C@H](C)[C@H](CN(C)S(=O)(=O)c2ccc(F)cc2)Oc2ncc(Br)cc2C1=O	none (no result: PP1 counter, TPT1 inhibitor)
O=C(O)CSc1nnc(COc2ccc(Br)cc2)n1-c1ccccc1	PP1 counter 31 | PP1 confirm inactive | PP5 counter inactive
O=C(O)C1C2CCC(O2)C1C(=O)Nc1ccccc1Br (centres undefined)	PP1 counter 68 | PP1 confirm 25 | PP5 counter 33
Cc1ccc(F)cc1NC(=O)C1C2CCC(O2)C1C(=O)O (centres undefined)	PP1 counter 55 | PP1 confirm 20 | PP5 counter 26
Cc1cccc(C)c1NC(=O)CN1CCN(C(=O)CNC(=O)Cc2cccc3ccccc23)CC1	none (no result: PP1 counter, TPT1 inhibitor)
COc1cc2c(cc1NC(=O)CSc1nnc(Cc3cccs3)n1Cc1ccco1)oc1ccccc12	none
CC(C)CC(N)c1csc(NC(=O)Nc2ccccc2C(C)(C)C)n1 (centres undefined)	none (no result: PP1 counter, TPT1 inhibitor)
C=C(C)C(=O)Nc1cccc(C2=NOC3(C2)C[C@H](C(N)=O)N(C(=O)CC#N)C3)c1 (some centres undefined)	PP1 counter 37.1 (no result: NadD block, Rpn11 inh, CSN deneddyl inh, HNF4A DNA FP) | PP1 confirm inactive | PP5 counter inactive
CCOC(=O)c1ccc2c(c1)C1C=CCC1C(C(=O)O)N2 (centres undefined)	PP1 counter 29.9 (no result: NadD block, Rpn11 inh, CSN deneddyl inh, HNF4A DNA FP) | PP1 confirm inactive | PP5 counter inactive
Cc1cccc(-c2cc(C(=O)N/N=C/c3cccnc3)c3ccccc3n2)c1	none
Cc1ccc(-c2nn(-c3ccccc3)c3[nH]c(=O)c(CNCc4ccccc4)cc23)cc1	PP1 counter 27 | PP1 confirm 27 | PP5 counter inactive
Cc1ccc(NC(=O)C(C)Sc2nc(-c3ccccc3)cc(=O)[nH]2)cc1 (centres undefined)	none
C/C=C(/C)C(=O)Nc1cccc(C2=NOC3(C2)C[C@H](C(N)=O)N(C(=O)c2ccccc2)C3)c1 (some centres undefined)	PP1 counter 41.6 | PP1 confirm inactive | PP5 counter inactive
CC1CCCCC1NC(=O)CCCCn1c(=O)[nH]c2ccsc2c1=O (centres undefined)	none
Cc1ccc(C)c(N2CC(C(=O)OCC(=O)Nc3cc(C)on3)CC2=O)c1 (centres undefined)	none
CCOc1ccc(/C=C2\SC(=S)N(CCC(=O)N(CCO)c3ccccc3)C2=O)cc1	PP1 counter 21.9 | PP1 confirm inactive | PP5 counter inactive
